{"source": "paper PMC8717895", "about": "(Neuro-oncology Advances, 2021)", "key": {"[1]": {"assay": "CSF crenolanib disposition", "assay_type": "in vivo, human", "settings": "for CSF crenolanib concentration: stratum A2 patient"}, "newly diagnosed DIPG": {"test_system": "newly diagnosed DIPG", "assay": "Survival outcomes, stratum A", "assay_type": "in vivo, human", "method_in_brief": "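Dosing began with conformal RT (1.8-Gy fractions daily, 5 days/week, 54 Gy) and continued without break. PFS ran from therapy start to progression or death; OS ran from diagnosis to death. Kaplan–Meier estimates; log-rank versus age-matched institutional DIPG cohort (1992–2011).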"}, "[2]": {"settings": "in vitro, human plasma; cited from earlier work"}, "phospho-PDGFR": {"test_system": "phospho-PDGFR", "settings": "C6 glioblastoma xenograft, single oral dose of 10 mg/kg, maintained for 3 h; ref Crenolanib Investigator's Brochure, AROG Pharmaceuticals, LLC, 2011; cited from earlier work"}, "[3]": {"assay_type": "in vivo, human", "settings": "stratum B"}, "[4]": {"test_system": "recurrent HGG, including DIPG", "assay": "Survival outcomes and response, stratum B", "assay_type": "in vivo, human", "method_in_brief": "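Dosing was BSA-based, rounded to 20 mg, and escalated from 100 mg/m2. PFS ran from therapy start to progression or any-cause death; OS ran from diagnosis to any-cause death. Event-free patients were censored at last follow-up. Survival was estimated by Kaplan–Meier.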"}, "[5]": {"assay": "Serum pharmacokinetics across all dosage levels", "assay_type": "in vivo", "settings": "human, oral; for Tmax: across dosage levels; for half-life: pediatric patients, across all dosage levels"}, "[6]": {"test_system": "human glioma xenograft (U87MG)", "settings": "after 9 days of dosing at 50 mg/kg BID, ref Crenolanib Investigator's Brochure, AROG Pharmaceuticals, LLC, 2011; cited from earlier work"}}, "note": "Entries after “also recorded” stand apart in the source; their conditions may differ. Where two headings read alike, the source gives them in different places."}
{"smiles": "CC1(COc2ccc3c(c2)ncn3-c2ccc3cccc(N4CCC(N)CC4)c3n2)COC1", "note": "[crenolanib]", "values": [{"measurement": "Kp", "setting": "[1]; human, cerebrospinal fluid / serum (total), oral, 100 mg/m^2", "result": 0.025}, {"measurement": "serum crenolanib concentration", "setting": "[1]; simultaneous with day 28 CSF sampling, third cycle", "result": 546, "unit": "nM"}, {"measurement": "CSF crenolanib concentration", "setting": "[1]; third cycle day 14, approximately 19 h after dose", "result": 9.15, "unit": "nM"}, {"measurement": "CSF crenolanib concentration", "setting": "[1]; third cycle day 28, approximately 19 h after dose", "result": 13.6, "unit": "nM"}, {"measurement": "1-year OS estimate", "setting": "newly diagnosed DIPG; all patients in stratum A", "result": "43.3% ± 8.7%"}, {"measurement": "1-year PFS estimate", "setting": "newly diagnosed DIPG; all patients in stratum A", "result": "17.8% ± 7.2%"}, {"measurement": "2-year OS estimate", "setting": "newly diagnosed DIPG; all patients in stratum A", "result": "20.0% ± 6.8%"}, {"measurement": "6-month PFS estimate", "setting": "newly diagnosed DIPG; all patients in stratum A", "result": "74.9% ± 8.2%"}, {"measurement": "OS distributions versus historical cohort of newly diagnosed DIPG (n = 189)", "setting": "newly diagnosed DIPG; stratum A, log-rank P = .99", "result": "no significant difference"}, {"measurement": "unbound fraction", "setting": "[2]", "result": 4.1, "unit": "%"}, {"measurement": "inhibition of phospho-PDGFR", "setting": "phospho-PDGFR", "result": 53, "unit": "%"}, {"measurement": "DLTs attributable to crenolanib during the DLT observation period", "setting": "[3]; dose level 3", "result": "grade 4 GGT, ALT, and AST elevations"}, {"measurement": "DLTs attributable to crenolanib during the DLT observation period", "setting": "[3]; dose level 4", "result": "grade 3 amylase, GGT, ALT, and AST elevations; also recorded: grade 3 GGT elevation"}, {"measurement": "patients having grade 3/4 elevations of ALT, AST, GGT, or alkaline phosphatase", "setting": "[3]; during and after the DLT period", "result": 17, "unit": "%"}, {"measurement": "Maximum tolerated dose (MTD)", "setting": "[3]; once daily single agent, pediatric", "result": 170, "unit": "mg/m^2"}, {"measurement": "Most common grade 3/4 toxicity", "setting": "[3]; resolved with drug interruption", "result": "leukopenia"}, {"measurement": "1-year OS estimate", "setting": "[4]; all patients in stratum B", "result": "72.1% ± 9.5%"}, {"measurement": "1-year PFS estimate", "setting": "[4]; all patients in stratum B", "result": "5.2% ± 3.5%"}, {"measurement": "2-year OS estimate", "setting": "[4]; all patients in stratum B", "result": "33.7% ± 9.7%"}, {"measurement": "6-month PFS estimate", "setting": "[4]; all patients in stratum B", "result": "10.3% ± 5.6%"}, {"measurement": "Objective radiologic responses", "setting": "[4]; stratum B", "result": "No objective radiologic responses were observed"}, {"measurement": "Tmax", "setting": "[5]; median", "result": 4, "unit": "h"}, {"measurement": "Tmax", "setting": "[5]; range", "result": "1 to 8", "unit": "h"}, {"measurement": "half-life", "setting": "[5]; median", "result": 7.1, "unit": "h"}, {"measurement": "half-life", "setting": "[5]; range", "result": "2.2 to 18.8", "unit": "h"}, {"measurement": "inhibition of xenograft growth", "setting": "[6]", "result": 47, "unit": "%"}]}
